ChEMBL document CHEMBL4715918, “Syntheses and evaluation of acridone-naphthalimide derivatives for regulating oncogene PDGFR-β expression” (Bioorg Med Chem, 2021)

Columns and labels:
Quadruplex DNA [1] = assay: Binding affinity to 5'-biotin-d [GCTGGGAGAAGGGGGGGCGGCGGGGCAGGGAGGGTGGACGC]-3' G4-quadruplex DNA (unknown origin) assessed as change in melting temperature at 10 uM by CD spectroscopy; type: nucleic-acid assay
In short: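 Oligomer 2 µM in Tris-HCl pH 7.4, annealed (95 °C for 5 min, slow cooling, 4 °C overnight). Ligand 10 µM. CD ellipticity followed at 263 nm over 25–95 °C; ΔTm taken against DNA alone.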

MCF7 [2] = assay: Antitumour activity against human MCF7 cells xenografted in nude BALB/c mouse assessed as tumour volume at 10 mg/kg, ip administered for 34 days (reference value: 1530 mm3); type: functional; details: time 34 day
Quadruplex DNA [3] = assay: Binding affinity to 5'-biotin-d [GCTGGGAGAAGGGGGGGCGGCGGGGCAGGGAGGGTGGACGC]-3' G4-quadruplex DNA (unknown origin) assessed as decrease in positive peak by CD spectroscopy; type: nucleic-acid assay; details: dose 2-10 equiv
In short: (§1)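 CD spectra: oligomers at 2 μM final, in BPES pH 5.5 (i-motif) or Tris-HCl pH 7.4 (G-quadruplex). Samples were annealed (95 °C 5 min, slow cool, 4 °C overnight), then titrated with increasing compound. Spectra were recorded at 25 °C over 230–330 nm in a 1 mm cuvette, buffer-subtracted, averaged and smoothed.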

MCF7 [4] = assay: Antitumour activity against human MCF7 cells xenografted in nude BALB/c mouse assessed as tumour volume at 2.5 mg/kg, ip administered for 34 days (reference value: 1530 mm3); type: functional; details: time 34 day
MCF7 [5] = assay: Induction apoptosis in human MCF7 cells assessed as early apoptotic cells at 2.5 uM incubated for 24 hrs by Annexin-FTTC/PI staining based flow cytometric analysis (reference value: 0.28%); type: functional
[6] = Binding affinity to 5'-biotin-d [GCGTCCACCCTCCCTGCCCCGCCGCCCCCCCITCTCCCAGC]-3' i-motif DNA (unknown origin) assessed as decrease in positive peak by CD spectroscopy; details: dose 2-10 equiv; in short: as §1
MCF7 [7] = assay: Antitumour activity against human MCF7 cells xenografted in nude BALB/c mouse assessed as tumour growth inhibition at 5 mg/kg, ip administered for 34 days relative to control; type: functional; details: 816 h, time 34 day, read-out: TGI
MCF7 [8] = assay: Antitumour activity against human MCF7 cells xenografted in nude BALB/c mouse assessed as tumour volume at 5 mg/kg, ip administered for 34 days (reference value: 1530 mm3); type: functional; details: time 34 day
[9] = Binding affinity to 5'-biotin-d [GCGTCCACCCTCCCTGCCCCGCCGCCCCCCCITCTCCCAGC]-3' i-motif DNA (unknown origin) assessed as change in melting temperature at 10 uM by CD spectroscopy
In short: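 Oligomer 2 µM in BPES buffer pH 5.5, heated to 95 °C for 5 min, cooled slowly and held at 4 °C overnight. Ligand 10 µM. CD ellipticity followed at 288 nm from 25–95 °C (1 mm cuvette); Tm derived, ΔTm against DNA alone.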

MCF7 [10] = assay: Induction apoptosis in human MCF7 cells assessed as viable cells at 1.25 uM incubated for 24 hrs by Annexin-FTTC/PI staining based flow cytometric analysis (reference value: 99.7%); type: functional; details: read-out: Activity
[11] = Binding affinity to FAM-labeled 5'-biotin-d[TATAGCTATA-HEG-TATAGCTATA]- 3' duplex DNA (unknown origin) by microscale thermophoresis assay
In short: (§2)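 Microscale thermophoresis with DNA held constant at 1 µM. Compound serially diluted 3:4 from 10 µM over 12 points. Samples run in standard glass capillaries with LED and laser power both at 20%. KD derived by fitting.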

MCF7 [12] = assay: Induction apoptosis in human MCF7 cells incubated for 24 hrs by Annexin-FTTC/PI staining based flow cytometric analysis; type: functional, cell-based; details: dose 1.25-5 µM
MCF7 [13] = assay: Antitumour activity against human MCF7 cells xenografted in nude BALB/c mouse assessed as tumour growth inhibition at 10 mg/kg, ip administered for 34 days relative to control; type: functional; details: 816 h, time 34 day, read-out: TGI
MCF7 [14] = assay: Induction apoptosis in human MCF7 cells assessed as early apoptotic cells at 1.25 uM incubated for 24 hrs by Annexin-FTTC/PI staining based flow cytometric analysis (reference value: 0.28%); type: functional
Quadruplex DNA [15] = assay: Binding affinity to 5'-biotin-d [GCTGGGAGAAGGGGGGGCGGCGGGGCAGGGAGGGTGGACGC]-3' G4-quadruplex DNA (unknown origin) by surface plasmon resonance assay; type: nucleic-acid assay
In short: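 SPR: biotinylated oligomers were captured on a neutravidin chip at ~1000 RU, with a blank reference cell. Running buffer was 20 mM MES pH 5.5, 100 mM KCl, 0.05% Tween-20 for the i-motif, or 50 mM Tris-HCl pH 7.4, 100 mM KCl for the G-quadruplex. Ligand was injected at 0–10 μM (six concentrations), with 200 s association and 300 s dissociation at 25 °C.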

HEK293 = assay: Cytotoxicity against HEK293 cells assessed as reduction in cell viability after 48 hrs by MTT assay; type: cell-based; details: Homo sapiens, HEK293, 48 h
In short: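 MTT assay: cells seeded at 5.0 × 10³/well, grown 12 h, then exposed to graded compound concentrations for 48 h at 37 °C/5% CO2. 2.5 mg/mL MTT was added for 4 h, formazan dissolved in DMSO, and absorbance read at 570 nm. Each dose in triplicate; IC50 from percent survival versus negative control.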

[16] = Binding affinity to FAM-labeled 5'-biotin-d [GCGTCCACCCTCCCTGCCCCGCCGCCCCCCCITCTCCCAGC]-3' i-motif DNA (unknown origin) by microscale thermophoresis assay; in short: as §2
MCF7 [17] = assay: Induction apoptosis in human MCF7 cells assessed as viable cells at 5 uM incubated for 24 hrs by Annexin-FTTC/PI staining based flow cytometric analysis (reference value: 99.7%); type: functional; details: read-out: Activity
MCF7 [18] = assay: Induction apoptosis in human MCF7 cells assessed as viable cells at 2.5 uM incubated for 24 hrs by Annexin-FTTC/PI staining based flow cytometric analysis (reference value: 99.7%); type: functional; details: read-out: Activity
MCF7 [19] = assay: Antitumour activity against human MCF7 cells xenografted in ip dosed nude BALB/c mouse assessed as tumour growth inhibition administered for 34 days; type: functional, organism-based; details: dose 2.5-10 mg/kg, time 34.0 day
MCF7 [20] = assay: Induction apoptosis in human MCF7 cells assessed as necrotic cells at 2.5 uM incubated for 24 hrs by Annexin-FTTC/PI staining based flow cytometric analysis (reference value: 0.11%); type: functional
MCF7 [21] = assay: Induction apoptosis in human MCF7 cells assessed as necrotic cells at 5 uM incubated for 24 hrs by Annexin-FTTC/PI staining based flow cytometric analysis (reference value: 0.11%); type: functional
MCF7 [22] = assay: Binding affinity to wild type PDGFRbeta promoter (unknown origin) in human MCF7 cells after 48 hrs by dual luciferase reporter assay; type: cell-based
In short: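 MCF-7 cells were transfected with 200 ng psiCHECK2 plasmid carrying the wild-type PDGFR-β promoter. After 4 h, compound was added at various concentrations and cells were incubated 48 h at 37 °C. Cells were washed with cold PBS and dual-luciferase signals read for 10 s. Renilla activity was normalised to firefly.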

ΔTm (Quadruplex DNA [1]): > 20 °C
Activity (Quadruplex DNA [3]): Dose-dependent effect
Activity [6]: Dose-dependent effect
ΔTm [9]: -16.7 °C
Kd [11]: 529 µM
Kd (Quadruplex DNA [15]): 3.23 µM
Kd [16]: 4.52 µM
SMILES: Cc1ccc2c(c1)c(=O)c1cc(C(=O)NCCCN(C)CCCN3C(=O)c4cccc5c(N6CCN(C)CC6)ccc(c45)C3=O)ccc1n2-c1ccc(C(=O)NCCCN(C)CCCN2C(=O)c3cccc4c(N5CCN(C)CC5)ccc(c34)C2=O)cc1
Activity (MCF7 [2]): 640.2 mm3
Activity (MCF7 [4]): 985.1 mm3
Activity (MCF7 [5]): 26.1%
inhibition in vivo at 5 mg/kg (MCF7 [7]): 47.6%
Activity (MCF7 [8]): 780 mm3
viability at 1.25 µM (MCF7 [10]): 91.4%
Activity (MCF7 [12]): Dose-dependent effect
inhibition in vivo at 10 mg/kg (MCF7 [13]): 56.5%
Activity (MCF7 [14]): 7.38%
IC50 (HEK293): > 50 µM
viability at 5 µM (MCF7 [17]): 13%
viability at 2.5 µM (MCF7 [18]): 71.4%
Activity (MCF7 [19]): Dose-dependent effect
Activity (MCF7 [20]): 0.49%
Activity (MCF7 [21]): 2.42%
Activity (MCF7 [22]): Dose-dependent effect
